For one molecule, inhibition and Activity results are on record in ChEMBL document CHEMBL2434898, “New β-phospholactam as a carbapenem transition state analog: Synthesis of a broad-spectrum inhibitor of metallo-β-lactamases” (Bioorg Med Chem Lett, 2013).

Activity calls are given as the source filed them. The calls are words filed in the database; no cut-off is given here.

A short description of test [1]: Inhibition of Metallo-beta-lactamase CcrA (unknown origin) assessed as inhibition of nitrocefin hydrolysis preincubated at 100 uM for 30 mins before substrate addition by spectrophotometry. In a few lines:
(§1)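 Each enzyme (IMP-1, CcrA, Bla2, NDM-1 of subclass B1; L1 of B3) was pre-incubated with inhibitor in DMSO for 30 min, then substrate hydrolysis was measured. Results are given as percent inhibition.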

The nature of test [2]: Inhibition of Metallo-beta-lactamase L1 (unknown origin) assessed as inhibition of nitrocefin hydrolysis at 100 uM by spectrophotometry. A digest of the protocol: (§2)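 Purified metallo-β-lactamases (subclass B1: IMP-1, CcrA, Bla2, NDM-1; B3: L1) were mixed with inhibitor dissolved in DMSO with no pre-incubation before the hydrolysis assay. Activity is reported as percent inhibition.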

Test [3] is described as follows: Inhibition of Metallo-beta-lactamase Bla2 (unknown origin) assessed as inhibition of nitrocefin hydrolysis preincubated at 100 uM before substrate addition by spectrophotometry. The settings on record: TDE = time-dependent effect.
The nature of test [4]: Inhibition of Metallo-beta-lactamase NDM1 (unknown origin) assessed as inhibition of nitrocefin hydrolysis preincubated at 100 uM before substrate addition by spectrophotometry. Particulars: TDE = time-dependent effect.
The nature of test [5]: Inhibition of Metallo-beta-lactamase IMP-1 (unknown origin) assessed as inhibition of nitrocefin hydrolysis preincubated at 100 uM before substrate addition by spectrophotometry. The settings on record: TDE = time-dependent effect.
Test [6] can be described thus: Inhibition of Metallo-beta-lactamase CcrA (unknown origin) assessed as inhibition of nitrocefin hydrolysis preincubated at 100 uM before substrate addition by spectrophotometry. The settings on record: TDE = time-dependent effect.
Test [7] can be described thus: Inhibition of Metallo-beta-lactamase IMP-1 (unknown origin) assessed as inhibition of nitrocefin hydrolysis at 100 uM by spectrophotometry. In a few lines: as §2
Test [8] can be described thus: Inhibition of metallo-beta-lactamase L1 (unknown origin) assessed as inhibition of nitrocefin hydrolysis preincubated at 100 before substrate addition by spectrophotometry. The settings on record: TDE = time-dependent effect.
A short description of test [9]: Inhibition of Metallo-beta-lactamase Bla2 (unknown origin) assessed as inhibition of nitrocefin hydrolysis preincubated at 100 uM for 30 mins before substrate addition by spectrophotometry. A digest of the protocol: as §1
Test [10] can be described thus: Inhibition of metallo-beta-lactamase L1 (unknown origin) assessed as inhibition of nitrocefin hydrolysis preincubated at 100 uM for 30 mins before substrate addition by spectrophotometry. A digest of the protocol:
as §1

Test [11] in a line: Inhibition of Metallo-beta-lactamase IMP-1 (unknown origin) assessed as inhibition of nitrocefin hydrolysis preincubated at 100 uM for 30 mins before substrate addition by spectrophotometry. In a few lines: as §1
Test [12] is described as follows: Activation of metallo-beta-lactamase NDM1 (unknown origin) assessed as hydrolysis of nitrocefin at 100 uM by spectrophotometry. A digest of the protocol:
as §2

A short description of test [13]: Inhibition of Metallo-beta-lactamase NDM1 (unknown origin) assessed as inhibition of nitrocefin hydrolysis preincubated at 100 uM for 30 mins before substrate addition by spectrophotometry. In a few lines:
as §1

Test [14] is described as follows: Activation of metallo-beta-lactamase CcrA (unknown origin) assessed as hydrolysis of nitrocefin at 100 uM by spectrophotometry. A digest of the protocol: as §2
Test [15] can be described thus: Inhibition of Metallo-beta-lactamase Bla2 (unknown origin) assessed as inhibition of nitrocefin hydrolysis at 100 uM by spectrophotometry. A digest of the protocol: as §2

As for `CC(=O)OC1C2CCC(C(=O)O)N2P1(=O)O` (stereo not given), the inhibition (as a rule, the percentage by which the read-out fell short of the control) in test [1] was 69%; in [2] it was 37%; in test [3], “tde”; in test [4], “tde”; in test [5], “tde”; in [6], “tde”. Besides, the inhibition in test [7] is 48%; in test [8] it was “tde”; in [9], 94%; in [10], 70%; in test [11] it was 70%; in [13], 53%. Also, in test [15], the inhibition was 22%. Also, the outcome in test [12] and in test [14] was Active.
